Shown is part of a subset that was picked to be rich in hits.
AP complement: alternative pathway complement inhibition, orthogonal assay; Human serum alternative complement pathway, LPS-coated ELISA, C3 deposition; tested in compound mixtures; inhibition, % at 5 µM; 62,000 compounds, 0.08% hits; AID 1235;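 active means inhibition above 30% in each of the two pooled mixtures holding the compound, so the lower value exceeds 30%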;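 further: 0% = serum in Mg-EGTA without compound and 100% = EDTA serum blank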
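Assay system: Human serum alternative complement pathway, C3 deposition on LPS-coated wells | Incubation: 1 h serum-compound exposure at 37 °C | Doses: 5 µM per compound in ten-compound mixtures | Read-out: Percent inhibition | Technique: ELISA with HRP anti-human C3 antibody, TMB substrate, absorbance 450 nm | Replication: Two pool placements per compound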
Calb biofilm kill: kills Candida albicans biofilms; AID 834; C. albicans biofilm + clotrimazole, Alamar Blue; inhibition, % at 6 µM; 85,000 compounds, 0.14% hits;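 active means inhibition above 20%; inactive means inhibition below 20%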;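 further: preformed 24 hr biofilms exposed to compound for 48 hr; 0% = biofilm without compound and 100% = blank killed by clotrimazole plus chlorhexidine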
D1 mod: allosteric modulators of human D1 dopamine receptor; 58,000 compounds, 5.9% hits; HEK293 D1, CRE-luciferase, dopamine EC30 potentiation; actives deviate in either direction; P21728; B-score at 10 µM; AID 641;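 active means luminescence count or its row- and column-corrected plate score outside the 99.7% band of the plate's sample wells, on either side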
hDAT+cocaine: changed human dopamine transporter uptake under cocaine IC80 | Q01959 | AID 449768 | 110,000 compounds, 1.3% hits | LLC-PK1 hDAT cells, [14C]-dopamine uptake with cocaine IC80; actives deviate in either direction | B-score at 10 µM;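 active means Z score or B-score, a plate-position-corrected score, falls beyond the plate's 99.7% confidence bounds, in either direction; inactive means both scores lie inside the 99.7% bounds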;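 further: scored against the spread of the other compound wells on the same plate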
Target sequence (Q01959 whole entry, looked up): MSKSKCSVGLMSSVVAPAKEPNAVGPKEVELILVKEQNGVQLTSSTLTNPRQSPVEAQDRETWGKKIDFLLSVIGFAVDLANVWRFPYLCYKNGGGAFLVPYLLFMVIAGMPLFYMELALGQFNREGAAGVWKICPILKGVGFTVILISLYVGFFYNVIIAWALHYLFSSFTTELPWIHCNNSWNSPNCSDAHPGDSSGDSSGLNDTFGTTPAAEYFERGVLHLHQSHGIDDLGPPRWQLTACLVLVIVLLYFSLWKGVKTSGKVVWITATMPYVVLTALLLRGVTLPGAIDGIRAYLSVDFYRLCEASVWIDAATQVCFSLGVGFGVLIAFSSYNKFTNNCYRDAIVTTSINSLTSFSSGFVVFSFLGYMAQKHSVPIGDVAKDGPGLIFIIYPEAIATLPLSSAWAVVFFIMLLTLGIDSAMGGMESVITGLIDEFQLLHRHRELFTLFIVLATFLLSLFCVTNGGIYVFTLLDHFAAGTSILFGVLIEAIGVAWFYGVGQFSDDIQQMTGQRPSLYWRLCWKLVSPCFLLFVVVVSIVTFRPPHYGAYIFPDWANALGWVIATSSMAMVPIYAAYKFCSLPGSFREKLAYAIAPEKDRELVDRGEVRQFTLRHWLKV
MMP13 inh: blocks human MMP13 activity. P45452. MMP-13 fTHP FRET cleavage, Mca fluorescence. inhibition, % at 4 µM. 65,000 compounds, 0.07% hits. AID 570;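 active means inhibition above the mean of compound-free control plate wells plus 3 SD, cut at about 14% in these data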;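 further: 0% = DMSO wells and 100% = wells with reference MMP-13 inhibitor after basal subtraction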
D1 PAM confirm: D1 receptor (human) allosteric modulation, confirmed; 2,200 compounds, 88% hits; luminescence at 10 µM; shares compounds with D1 mod; HEK293 D1 CRE-luciferase, dopamine EC30 potentiation; active compounds read high;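 active means luminescence in either of two replicates above the same-plate mean plus 3 SD of the low-dose dopamine control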
D1 no dopamine: D1 (human) signaling in absence of dopamine; shares compounds with D1 mod; luminescence at 10 µM; HEK293 D1 CRE-luciferase, luminescence, no dopamine; active compounds read high; 1,900 compounds, 0.8% hits; in the data active means luminescence above about 3900
Isoprot counter: counter-screen for D1 modulators: isoproterenol response in HEK293 cells | shares compounds with D1 mod | HEK293 D1 CRE-luciferase, isoproterenol EC30 counter-screen; active compounds read high | luminescence at 10 µM | 2,200 compounds, 63% hits | AID 647;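 active means luminescence in either replicate above plate mean of wells with a partly effective reference agonist dose plus 3 SD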;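 further: isoproterenol raises cAMP through native beta-adrenoceptor Gs so signal bypasses D1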
Numbers without * were called inactive; . = no result given.

SMILES	AP complement	Calb biofilm kill	D1 mod	hDAT+cocaine	MMP13 inh	D1 PAM confirm	D1 no dopamine	Isoprot counter
CN1CCN(c2nc(-c3ccccc3)c3cc(Cl)ccc3n2)CC1	2	9	5*	0.88	-6	11380*	1508	2660
COC(=O)c1ccc(NC(=O)CSc2nnc(-c3ccncc3)n2N)cc1	1	4	-0.31	1.3	-4	.	.	.
COc1cccc(OCC(=O)Nc2c(C(=O)Nc3ccc(OC)cc3OC)oc3ccccc23)c1	8	0	-1.7	.	1	.	.	.
CCCN(C#N)c1nc(NCC)nc(NC(C)C)n1	-29	9	17*	0.16	2	24080*	1560	4728*
CCOC(=O)C(C)S(=O)(=O)c1ccc(C(F)(F)F)cn1 (stereo unspecified)	.	.	.	-0.009	.	.	.	.
O=C(CCc1ccccc1)NC(NC(=S)Nc1cccc(Cl)c1)C(Cl)(Cl)Cl (stereo unspecified)	.	5	.	2.7	.	.	.	.
CCOC(=O)c1[nH]c(C)c(C(=O)OCc2c(C)noc2C)c1C	9	11	5.1*	-0.37	0	7568*	880	3380*
CCc1nnc(NC(=O)CSc2nc(C)c3c(c2C#N)CCCC3)s1	.	5	5.8*	0.61	-41	11752*	.	2960*
CCn1c2ccccc2c2nnc(SCc3ccccc3)nc21	10	7	1.5	-0.32	-2	.	.	.
CCOC(=O)CSc1nnc(-c2ccco2)n1-c1ccc(C)cc1	20	1	4.3*	0.016	1	5532	.	2988*
COC(C/C=C/C(=O)[C@H](C)OCc1ccccc1)OC	.	.	.	-0.29	.	.	.	.
Cc1cc(Cl)c(S(=O)(=O)N2CCN(c3ccc(F)cc3)CC2)cc1OCC(=O)NC1CCCCC1	.	6	.	0.0072	.	.	.	.
Cn1c(=O)[nH]c(=O)c2c1nc(Sc1ncccn1)n2CCCc1ccccc1	26	0	9.6*	-0.077	6	18924*	1792	5548*
O=C(OCC#CCSc1nnc(-c2ccc(Br)cc2)o1)c1ccco1	13	1	4.8*	0.89	2	7080*	1620	2468
CC(C)(C)C1CCc2onc(C(=O)Nc3cccnc3)c2C1 (stereo unspecified)	5	.	10*	0.84	2	19704*	1720	3908*
Cc1noc(C)c1S(=O)(=O)N(CC(=O)N1CCCCCC1)c1ccc(C(C)C)cc1	13	11	1.8*	0.065	2	7028	1368	2460
CC(C)c1ccc2c(c1)C(c1ccc(N3CCOCC3)cc1)=NNC(c1cccs1)=N2	.	.	.	-0.3	.	.	.	.
CC(C)OCC(O)CN1CCNCC1 (stereo unspecified)	.	.	.	-0.13	.	.	.	.
COc1ccc(C(=O)Nc2ccc(-c3cn4ccsc4n3)cc2)cc1S(=O)(=O)N1CCOCC1	11	5	-0.0087	-0.51	4	.	.	.
Cc1c(NC(=O)Cn2ccc([N+](=O)[O-])n2)c(=O)n(-c2ccccc2)n1C	.	.	.	-0.76	.	.	.	.
CCOC(=O)N1CCC2(CC1)C(C#N)=C(N)OC1=C2C(=O)CC(C)C1 (stereo unspecified)	.	1	.	0.86	.	.	.	.
Cn1c(C(=O)O)c(CC(=O)N2CCC(Cc3ccccc3)CC2)c2ccccc21	.	-2	.	.	.	.	.	.
COC(C[C@@H]1O[C@@H]1C(=O)COCc1ccccc1)OC	.	.	.	-0.53	.	.	.	.
COC(=O)c1cccc(CSc2nnc(-c3ccco3)n2-c2ccccc2)c1	-4	7	4.2*	0.36	-5	17968*	1916	4484*
O=c1nc(-c2ccccc2)c2cc(Cl)ccc2[nH]1	.	7	6.7*	0.013	-19	9072*	.	2836*
SMILES	AP complement	Calb biofilm kill	D1 mod	hDAT+cocaine	MMP13 inh	D1 PAM confirm	D1 no dopamine	Isoprot counter
Cc1ccc(-n2nc3c(c2NC(=O)c2ccc(Br)o2)CSC3)c(C)c1	14	7	4.8*	-0.49	-2	5856	1520	2364
COc1ccc2nc(SCC(=O)N3CCCCCC3)c(C#N)cc2c1	13	-1	3.5*	0.34	-10	10688*	1852	3060
O=C(c1ccc2nc3ccccc3c(=O)n2c1)N1CCN(Cc2ccc3c(c2)OCO3)CC1	.	.	.	0.94	.	.	.	.
CCOC(=O)c1c(C)[nH]c(C(=O)Cn2c(=O)c3c(ncn3CC)n(Cc3ccccc3)c2=O)c1C	2	5	13*	0.68	-1	20428*	1684	5060*
CC(=O)OCC1OC(c2ccccc2)C(OC(C)=O)C(OC(C)=O)C1OC(C)=O (stereo unspecified)	17	7	3.1*	-0.11	4	9036*	1700	2792
Cc1cccc(-c2noc(CN(C(=O)c3ccc4c(c3)OCO4)C(C)C)n2)c1	-3	2	-0.019	0.57	0	.	.	.
O=C(c1ccc2c(c1)OCO2)N1CCC2(CC1)Oc1ccc(F)cc1C(=O)C21CC(c2ccccc2)=NO1 (stereo unspecified)	.	.	.	0.35	.	.	.	.
CCn1c(SCC(=O)OC)nc2sc3c(c2c1=O)CCC3	21	.	16*	-0.23	.	16808*	1576	4628*
Cc1cc(C)n2c3c(c(C#N)c2n1)CCCC3	-2	3	2.9*	-0.44	-9	9512*	1860	3232
CC[C@@H](C)C(NC(=O)OC(C)(C)C)c1cn([C@@H](Cc2cc3ccccc3[nH]2)C(=O)N2CCN(C(=O)OC(C)(C)C)CC2)nn1 (stereo partly specified)	.	.	.	0.38	.	.	.	.
CCSc1nncn1/N=C/c1ccc(OC)c(OC)c1	13	7	8.3*	0.75	-7	15592*	1796	7020*
N#Cc1cc2c(nc1SCC(=O)N1CCCCC1)CCCCC2	2	11	3.8*	0.35	-1	10608*	.	3136*
COc1ccc(-c2noc(CCN3C(=O)c4ccccc4C3=O)n2)cc1OC	0	2	2.6*	0.12	0	17536*	1456	3152
CCO[C@@H]1OC(C(=O)NCc2ccccc2)=C[C@H](C2CCCCC2)[C@H]1CCCO	.	.	.	-0.31	.	.	.	.
CCOc1nc(-c2ccncc2)nc2ccccc12	-3	3	13*	0.19	-3	14136*	1720	4324*
COc1ccccc1C(=O)Nc1ccc2c(c1)OCO2	17	3	.	-0.23	.	.	.	.
CC(C)(C)c1cc(NC(=O)COC(=O)C2CC2)n(-c2ccccc2)n1	10	7	2.1	0.39	-1	.	.	.
OCCN(CCO)c1nc(N2CCCCC2)c2nc(N(CCO)CCO)nc(N3CCCCC3)c2n1	-6	16	11*	.	-80	11976*	1696	5708*
COc1ccc(-c2ccc(SCC(=O)Nc3cc(C)on3)nn2)cc1OC	12	5	5.8*	-0.39	5	23296*	1724	3844*
COc1cccc(/C=N/n2c(SC)nnc2-c2ccccc2)c1O	-3	-3	-2.3	-0.18	0	.	.	.
CN(C)S(=O)(=O)N1CCN(S(=O)(=O)c2ccccc2)CC1	-7	11	1.2	-0.52	2	.	.	.
CC1(c2nnc(Cc3ccccc3)o2)CC(c2cccnc2)=NO1 (stereo unspecified)	.	.	.	-0.68	.	.	.	.

Compound activity as filed in PubChem.
